Compound activity from PubChem BioAssay.
Shown are actives, neighbours in structure and some others; about 4.8% of the full set was active somewhere.
NF-kB expr up = raises NF-kB expression in human neuronal cells. NF-kB reporter expression; stronger effect = higher value. actives 1.6% (n = 190,000). AID 1239. fold change at 12.5 µM; in the data active = fold change above about 3.3
APP 5'UTR act = activates APP 5'UTR luciferase reporter. SH-SY5Y APP 5'UTR luciferase reporter, luminescence; zero percent = DMSO vehicle wells. activation, % at 2 µM. actives 1% (n = 190,000). AID 1276;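 active = activation above a set limit, based on mean plus 3 SD of controls, cut at about 140% in these data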
APP 5UTR inh = APP translation inhibition | inhibition, % at 2 µM | SH-SY5Y APP 5'UTR-luciferase reporter, luminescence | AID 1285 | actives 0.82% (n = 190,000);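 active = inhibition above a set limit, derived from the sample mean plus 3 SD, cut at about 45% in these data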
FLuc inhib CS = Photinus pyralis luciferase inhibition counter-screen; P08659; ATPLite firefly luciferase biochemical luminescence, 10 min; inhibition, % at 10 µM; actives 1.5% (n = 200,000); AID 1006;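 active = inhibition above about 50% when tested at 10 µM, limit read from the data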
Target sequence (P08659 whole entry, looked up): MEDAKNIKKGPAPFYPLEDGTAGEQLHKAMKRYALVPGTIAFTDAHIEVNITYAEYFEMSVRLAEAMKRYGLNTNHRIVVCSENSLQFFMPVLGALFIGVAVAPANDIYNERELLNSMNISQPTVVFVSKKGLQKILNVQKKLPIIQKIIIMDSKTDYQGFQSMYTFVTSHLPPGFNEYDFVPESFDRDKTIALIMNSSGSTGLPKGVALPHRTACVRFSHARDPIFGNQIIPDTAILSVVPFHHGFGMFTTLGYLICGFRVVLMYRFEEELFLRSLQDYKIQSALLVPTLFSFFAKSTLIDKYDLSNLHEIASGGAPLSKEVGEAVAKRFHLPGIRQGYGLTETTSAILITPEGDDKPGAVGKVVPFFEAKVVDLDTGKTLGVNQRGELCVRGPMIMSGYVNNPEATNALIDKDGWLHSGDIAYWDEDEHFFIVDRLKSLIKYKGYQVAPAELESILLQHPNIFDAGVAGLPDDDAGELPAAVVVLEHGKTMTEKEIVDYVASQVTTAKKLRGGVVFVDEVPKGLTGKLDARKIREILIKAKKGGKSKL
FLuc stim CS = affects firefly luciferase, flagging false hits in luciferase stimulation screens. 200,000 tested, under 10 active. P08659. activation factor at 10 µM. AID 1027. ATPlite luciferase biochemical, luminescence, 10 min; 0 = ATP-free wells, 1 = DMSO control;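 active = luciferase activation factor, scaled between plate controls, of at least 2 with compound at 10 µM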
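Assay system: Luciferase/luciferin detection reagent, cell-free biochemical luciferase assay / Read-out: luciferase activation / Benchmarks: No-ATP low control, compound-free enzyme-plus-ATP high control / Medium: PBS buffer for ATP / Detection: luminescence measurement of luciferase light output / Schedule: 10 min at ambient temperature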
STAT1 activator = increases IFN-gamma driven STAT1 reporter signal. NIH 3T3 STAT1-luciferase reporter, luminescence; 100% = IFN-gamma alone, no compound. activation (% of control), % at 5.5 µM. actives 2.6% (n = 200,000). AID 932;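 active = activation above the screen-wide mean activation plus 3 SD, cut at about 130% in these data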
Of the large screens only hits and unclear results are named; the others gave an inactive call.

S=C(c1ccc(-c2ccccc2Cl)o1)N1CCOCC1	none
O=C1C(Nc2ccc(O)cc2)=C/C(=N/S(=O)(=O)c2cccs2)c2ccccc21	APP 5UTR inh 54
COCCCNCC(O)C(F)(F)F (configuration not stated)	none
O=C(COC(=O)CNC(=O)c1ccccc1)Nc1nc(-c2ccccc2)cs1	none
O=C(Cc1ccc(Br)cc1)c1ccc(O)cc1O	STAT1 activator 130.2
O=C(NNC(=O)c1cccc(Br)c1)Nc1ccc(Cl)cc1	none
COc1ccc(-c2ccc(SCc3ccccn3)nn2)cc1OC	none
CCOC(=O)Nc1nnc(-c2ccccc2OC)s1	none
O=[N+]([O-])c1cccc(-c2ccc(SCc3ccccn3)nn2)c1	STAT1 activator 135.2
O=C(/C=C/c1ccc2c(c1)OCO2)Nc1c(C(=O)O)[nH]c2ccccc12	FLuc inhib CS 91.4
COc1cccc(/C=C2\SC(=S)N(c3cccnc3)C2=O)c1OC	FLuc inhib CS 66.9
c1ccc(OCc2nc3ccccc3[nH]2)cc1	STAT1 activator 129.1
Cc1cccc(-n2ncc3c(NCc4ccc5c(c4)OCO5)ncnc32)c1	none
CCCc1cc(C(=O)Nc2nccs2)cs1	NF-kB expr up 6.71, APP 5'UTR act 152.0, FLuc inhib CS 61.0, STAT1 activator 129.5
O=C(c1ccc(Br)cc1)c1cc([N+](=O)[O-])ccc1N1CCCCC1	NF-kB expr up 5, APP 5UTR inh 95
CCOc1ccc(NC(=O)Nc2cccc(C(=O)O)c2)cc1	APP 5UTR inh 70.4, FLuc inhib CS 92.3
COc1ccc(C(=O)N[C@H](C(=O)Nc2nc3ccccc3[nH]2)C(C)C)cc1	APP 5UTR inh 77, FLuc inhib CS 53
Cc1ccc2[nH]c(O)c(N=NC(=O)C3CC3c3ccccc3)c2c1Br (configuration not stated)	none
C=CCNc1ncnc2c1cnn2-c1cccc(C)c1	NF-kB expr up 4.97, APP 5'UTR act 211.9, STAT1 activator 141.5
CCc1nnc(NS(=O)(=O)c2ccc(N=Cc3c(C)[nH]n(-c4ccc(C)c(C)c4)c3=O)cc2)s1	FLuc inhib CS 66
COc1ccc(C(=S)N2CCN(c3cccc(Cl)c3)CC2)c(OC)c1	APP 5UTR inh 84
Brc1ccc(-c2nnc(-c3ccc4c(c3)OCO4)o2)o1	NF-kB expr up 3.95, FLuc inhib CS 60.4
CCCC(=O)Nc1ccc(C(=O)NNC(=O)COc2ccc(Br)c(C)c2)cc1	APP 5UTR inh 49.5
Cc1c(C(=O)C(=O)NCC2CCCO2)c2ccccc2n1C (configuration not stated)	none
CN(C)S(=O)(=O)c1cc(NC(=O)COC(=O)CCSc2ccc(Cl)cc2)ccc1Cl	none
Oc1cccc(C(O)CNCc2ccc(OCc3ccc(Cl)cc3Cl)cc2)c1 (configuration not stated)	none
COc1ccc(-c2csc(NC3=NCCCCC3)n2)cc1	none
Nc1ccc(-c2nc3c(Cl)cc(N)cc3[nH]2)cc1	APP 5UTR inh 63
Cc1ccc(/C=C2/C(=O)N=C(N)N2C)s1	none
Cc1ccc(-c2nnc(Cc3ccc([N+](=O)[O-])cc3)o2)cc1	APP 5'UTR act 147
O=C(CSc1ccc(Cl)cc1)Nc1cc(-c2nc3ncccc3o2)ccc1Cl	none
C/C(N)=C(/C#N)C(=O)CSc1nc2scc(-c3ccc(F)cc3)c2c(=O)n1C	none
COc1ccc(C2(C)NC(=O)N(CC(=O)Nc3ccc(-c4nc5ccc(C)cc5s4)cc3)C2=O)cc1 (configuration not stated)	APP 5'UTR act 171, STAT1 activator 144 (no result: NF-kB expr up)
CCOC(=O)c1cc2c(s1)-c1ccccc1CC2	STAT1 activator 131.2
CC(=O)c1ccc(Nc2cc(C)nc3c(C)cccc23)cc1	APP 5UTR inh 87
CC(C)(C)C1CCc2c(sc(NC(=O)c3cccs3)c2C(N)=O)C1 (configuration not stated)	FLuc inhib CS 58
O=C(/C=C/c1ccccc1)NC(=S)N1CCSCC1	none
COc1ccc(OC)c(Cc2nnc(CCC(=O)N3CCCCC3c3nccs3)o2)c1 (configuration not stated)	STAT1 activator 134.4
O=C(NCc1ccccc1)c1cnc2n(c1=O)CCS2	none
COc1ccc(N/C=C/C(=O)c2ccc(Oc3ncccn3)cc2)cc1	none
O=C(Nc1nc(-c2cccs2)cs1)c1ccc(Cl)s1	none
Cc1ccc(/C=N/NC(=O)C(=O)N/N=C/c2ccc(C)o2)o1	none
CC(C)(C(=O)c1ccccc1)/[N+]([O-])=C/c1ccccc1F	none (no result: NF-kB expr up, FLuc inhib CS, FLuc stim CS)
CCOc1ccc2c(c1)OC(c1ccc(OC)cc1)(C(F)(F)F)NC2=O (configuration not stated)	APP 5UTR inh 90.7
Cc1c(C(=O)OC2CCC(C)CC2)[nH]c2c1C(=O)CCC2 (configuration not stated)	NF-kB expr up 4.9, APP 5'UTR act 148, STAT1 activator 146
CC(=O)NCCn1c(SCC(=O)c2ccc(Cl)cc2)nc2ccccc2c1=O	none
Oc1ccc(N=C/C=C/c2cccc(Br)c2)cc1-c1nc2ccccc2s1	STAT1 activator 143.6
O=C(CSc1nc2ccccc2s1)N1c2ccccc2Sc2ccccc21	none
N#Cc1cc2c(nc1SCC(=O)O)CCCC2	none
O=C(NCCN1CCCC1)c1ccccc1Cl	none
O=[N+]([O-])c1ccc2nccn2c1	none
Cc1cnc(NC(=O)COc2ccccc2Cl)s1	FLuc inhib CS 91
CC(=O)N(C)c1ccc(NC(=O)Nc2ccccc2C)cc1	FLuc inhib CS 54.5
O=C(N/N=C/c1ccccn1)c1[nH]c2ccc([N+](=O)[O-])cc2c1-c1ccccc1	none
CCC(C)c1ccc(NC(=O)c2cccnc2)cc1 (configuration not stated)	NF-kB expr up 3.9, STAT1 activator 133
CC(C)(C)c1nc(SCC(=O)N2CC(=O)Nc3ccccc32)c2ccccc2n1	none
N#C/C(=C\c1ccccn1)c1nc2ccccc2s1	FLuc inhib CS 68.3
O=C(Oc1ccc(OC(=O)N2CCCCC2)cc1)N1CCCCC1	none
CC1(C)C([N+](=O)[O-])C(c2ccc(Cl)cc2)NC(c2ccc(Cl)cc2)C1[N+](=O)[O-] (configuration not stated)	none
O=C(Nc1nc2ccccc2[nH]1)c1cccs1	NF-kB expr up 3.8, APP 5'UTR act 166, FLuc inhib CS 69
CCCCC(=O)Nc1ccccc1Oc1ccccc1	none
CCC(=O)N(Cc1ccc(S(N)(=O)=O)cc1)C1CC(=O)N(c2ccc(OC)cc2)C1=O (configuration not stated)	none
Brc1cccc(-c2n[nH]c(-c3ccccc3)n2)c1	NF-kB expr up 3.9, STAT1 activator 138
